Experimental findings from ChEMBL document CHEMBL1240522, “Effect of goniothalamin on the development of Ehrlich solid tumor in mice” (Bioorg Med Chem, 2010) are described below.

Activity calls are given as the source filed them. The rule behind the calls is not given here. Bounds are passed on as bounds.

Data set [1] concerns Mus musculus. The experiment in a line: Antiinflammatory activity in BALB/C mouse assessed as inhibition of carrageenan-induced paw edema at 20 mg/kg, ip administered 30 mins before carrageenan challenge measured before 48 hrs by plethysmometer. In kind it is functional, organism-based. Also on record: dose 20 mg/kg. The procedure, abridged: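 Balb/C mice, n = 8/group. Right hind paw basal volume measured by plethysmometer. Single ip dose in 0.9% saline vehicle, then carrageenan 2.5% injected intraplantar into the right hind footpad 30 min later. Edema taken as measured minus basal volume at 1.5, 3.0, 4.5, 6.0, 24, 48 and 72 h. Expressed as % inhibition vs vehicle ± standard deviation; ANOVA.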
A general note: The carrageenan paw model is a standard test of acute inflammation.

Data set [2] can be described thus: Cytotoxicity against human NCI-ADR-RES cells after 48 hrs by sulforhodamine B assay. In kind it is functional. The procedure, abridged: (§1)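 Cells grown in RPMI 1640 with 5% FBS at 37 °C, 5% CO2, with penicillin/streptomycin. Treated for 48 h with compound in DMSO/RPMI at […]. Fixed with 50% trichloroacetic acid, protein stained with sulforhodamine B and read at 540 nm. TGI (total growth inhibition) obtained by non-linear regression of the concentration–response curves.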
(In general: Sulforhodamine B stains cellular protein and so reports cell mass.)

The next data set has as its system NCI-H460. Kind of data set: Cytotoxicity against human NCI-H460 cells after 48 hrs by sulforhodamine B assay. In kind it is functional. The conditions noted are these: NCI-H460, 48 h. The procedure, abridged:
as §1

A short description of data set [3]: Antitumor activity against mouse EAC cells xenografted in BALB/C mouse assessed as inhibition of increase in tumor volume at 50 mg/kg, ip administered every 3 days measured on day 15 relative to control. In kind it is functional. The note with it: Ehrlich, route intraperitoneal. The method, boiled down: (§2)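 Ehrlich cells kept as ascites by weekly ip passage of 5 × 10^5 cells in mice. Balb/C mice (n = 8/group) inoculated with 2.5 × 10^6 cells into the right hind footpad. Dosed ip every third day from day 3, vehicle 0.9% saline. Tumour volume taken as plethysmometer paw volume minus basal, every third day to day 15. Reported as % inhibition vs vehicle ± SD; ANOVA.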

In another data set the test system is MCF7. Kind of data set: Cytotoxicity against human MCF7 cells after 48 hrs by sulforhodamine B assay. In kind it is functional. The conditions noted are these: MCF7, 48 h. The method, boiled down:
as §1

The next data set relates to OVCAR-3. Kind of data set: Cytotoxicity against human OVCAR-3 cells after 48 hrs by sulforhodamine B assay. In kind it is functional. The note with it: OVCAR-3, 48 h. The method, boiled down:
as §1

In the next data set the test system is HT-29. The experiment in a line: Cytotoxicity against human HT-29 cells after 48 hrs by sulforhodamine B assay. Type of data set: functional. The note with it: HT-29, 48 h. The method, boiled down: as §1
For data set [4], the system named is Mus musculus. Kind of data set: Acute toxicity in BALB/C mouse assessed as reduction of body weight at up to 50 mg/kg, ip after 15 days. The note with it: in vivo, 360 h. More on the design: dose 50 mg/kg, route intraperitoneal. In kind it is organism-based. The procedure, abridged: (§3)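 Balb/C mice (20–35 g) dosed intraperitoneally at 50, 100 and 300 mg/kg. Observed for 4 h, then daily for 14 days, for body weight loss, locomotion, behaviour (agitation, lethargy), respiration, salivation, tearing eyes, cyanosis and mortality.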

Data set [5] is described as follows: Antitumor activity against mouse EAC cells xenografted in BALB/C mouse assessed as reduction of tumor weight at 50 mg/kg, ip administered every 3 days measured on day 15 relative to control. Type of data set: functional. The conditions noted are these: Ehrlich, route intraperitoneal. The procedure, abridged: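 Ehrlich footpad tumour model in Balb/C mice (n = 8/group, 2.5 × 10^6 cells) with ip dosing every third day from day 3 in 0.9% saline. Mice sacrificed on day 15 and both hind paws weighed. Relative tumour weight = (tumour paw − healthy paw weight)/body weight. Reported as % inhibition vs vehicle ± SD; ANOVA.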

In a further data set the test system is U-251. Kind of data set: Cytotoxicity against human U251 cells after 48 hrs by sulforhodamine B assay. Type of data set: functional. The conditions noted are these: U-251, 48 h. The procedure, abridged: as §1
For a further data set, the system named is UACC-62. Kind of data set: Cytotoxicity against human UACC62 cells after 48 hrs by sulforhodamine B assay. In kind it is functional. The note with it: UACC-62, 48 h. The procedure, abridged:
as §1

The nature of data set [6]: Antitumor activity against mouse EAC cells xenografted in BALB/C mouse assessed as inhibition of increase in tumor volume at 50 mg/kg, ip administered every 3 days measured on day 10 relative to control. Type of data set: functional. The note with it: Ehrlich, route intraperitoneal. The procedure, abridged: as §2
The subject of data set [7] is Mus musculus. The experiment in a line: Acute toxicity in BALB/C mouse assessed as mortality at up to 300 mg/kg, ip after 15 days. The note with it: in vivo, 360 h. In kind it is organism-based. Also on record: dose 300 mg/kg, route intraperitoneal. The procedure, abridged: as §3
The test system of data set [8] is Mus musculus. The experiment in a line: Acute toxicity in BALB/C mouse assessed as mortality at up to 300 mg/kg, ip after 4 hrs. The note with it: in vivo. In kind it is organism-based. More on the design: dose 300 mg/kg, route intraperitoneal. The method, boiled down: as §3
The test system of another data set is 786-0. The experiment in a line: Cytotoxicity against human 786-0 cells after 48 hrs by sulforhodamine B assay. Type of data set: functional. The note with it: 786-0, 48 h. The method, boiled down:
as §1

A short description of data set [9]: Cytotoxicity against human PCO3 cells after 48 hrs by sulforhodamine B assay. In kind it is functional. The conditions noted are these: PCO3, 48 h. The procedure, abridged:
as §1

For `CN1C(C(=O)Nc2ccccn2)=C(O)c2ccccc2S1(=O)=O`, in the data set on Mus musculus [1], the inhibition entry was “Active”.

Turning to `O=C1C=CC[C@@H](/C=C/c2ccccc2)O1`, the TGI (usually the concentration giving total growth inhibition) in data set [2] is 11.5 µM; in the data set on NCI-H460 it was 44.1 µM; with MCF7 it was 77 µM; with OVCAR-3, above 100 µM; in the data set with HT-29 it was 57.6 µM; with U-251, 24.1 µM. Moreover, the TGI stood at 76.4 µM with UACC-62, 28.7 µM in the data set on 786-0 and 24 µM in data set [9]. In addition, the inhibition in vivo (commonly how much of the control response was suppressed) at 50 mg/kg in data set [3] turned out to be 48.7%; in [5], 39.7%; in data set [6], 53.7%. For the same compound, the Activity entry in the data set with Mus musculus [4], with Mus musculus [7] and with Mus musculus [8] was “Non-toxic” throughout.
